High-throughput results: PubChem, several laboratories
An excerpt weighted towards active compounds, which were near 2% of everything screened.
Bfl-1 A1 inh: caspase 3/7 activation in MEF A1-2A-BIM cells, primary screen, A1 inhibitor project, cell-based, luminescence, HTS. 0.066% of 330,000 active. AID 2462, 2010. caspase activation, % (concentration not given with the values). Caspase-Glo 3/7 luminescence, 3 h; percent of clofoctol response, vehicle zero;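 active = over half of replicate activation scores above 10%, or exactly half above 10 with the replicate mean above 10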
MC4R antagonist: MC4R antagonists of cAMP signaling, primary screen, cell-based, TR-FRET, antagonist arm of biased-ligand search; inhibition, % at 6.5 µM; 0.48% of 360,000 active; MC4R-expressing cells, MTII-stimulated cAMP, LANCE TR-FRET;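 active = inhibition above its plate's cutoff, the mean of tested wells on that plate plus 3 SD, cut at about 29% in these data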
Target sequence (P32245 whole entry, looked up): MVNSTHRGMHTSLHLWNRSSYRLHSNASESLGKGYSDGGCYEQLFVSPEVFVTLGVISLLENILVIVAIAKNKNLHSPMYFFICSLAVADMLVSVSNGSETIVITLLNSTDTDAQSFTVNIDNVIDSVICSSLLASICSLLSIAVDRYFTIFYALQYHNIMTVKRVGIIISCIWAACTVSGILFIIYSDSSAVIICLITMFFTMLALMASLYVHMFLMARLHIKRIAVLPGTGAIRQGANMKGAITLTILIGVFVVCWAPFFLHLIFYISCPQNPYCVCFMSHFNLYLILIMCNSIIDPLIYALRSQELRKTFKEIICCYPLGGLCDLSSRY
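system = U2OS cells with stable human MC4R expression | also added = Melanotan II challenge after compound preincubation | dosing = one concentration, 6.5 µM nominal | incubation = compound 30 min, challenge 1 h, detection 1 h | measured by = TR-FRET with Eu-cAMP and labeled anti-cAMP, 671 nm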
MC4R ag barr: MC4R agonists recruiting beta-arrestin, primary screen, cell-based, luminescence, agonist arm of biased-ligand search | 0.98% of 360,000 active | AID 540308, 2011 | U2OS MC4R beta-arrestin complementation; percent of melanotan II response, DMSO zero | activation, % at 8.9 µM;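 active = activation above a per-plate cutoff, the mean activation of sample wells on that plate plus 3 SD, cut at about 8% in these data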
UPR XBP1 act: activators of adaptive XBP1 UPR arm, primary screen, cell-based, CHO-XBP1 luciferase reporter, luminescence, uHTS. AID 463104, 2010. IRE1-XBP1 UPR activation; percent of tunicamycin response, DMSO as zero. activation, % at 20 µM. 0.33% of 330,000 active;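 active = versus positive control, 20 µM dose yields 30% or more activation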
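assay system = CHO-XBP1 luciferase reporter cells | amount = 1000 cells/well | buffer or medium = F12 plus 10% FBS | compound dosing = single point, 20 µM final compound, 1% DMSO | incubation = 16-18 h cell attachment at 37 °C, then 6 h compound exposure | detection = Steady-Glo luminescence read | controls = tunicamycin 10 µg/mL and vehicle-only wells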
CHOP UPR activ: activators of apoptotic CHOP UPR arm, primary screen, cell-based, CHO-CHOP luciferase reporter, luminescence, uHTS; activation, % at 10 µM; 0.34% of 330,000 active; UPR activation; percent of tunicamycin response over DMSO baseline; AID 449763, 2010;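 active = at 10 µM dose, activation of 40% or more, normalized to positive control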
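assay system = CHO CHOP reporter cells | amount = 500 CHO-CHOP cells per well | buffer or medium = F12 with 10% FBS | incubation = 16-18 h cell attachment, then 6 h compound exposure, 37 °C | detection = luminescence read with Steady-Glo | read-out = percent activation relative to tunicamycin control | controls = tunicamycin high control, DMSO low control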
MC4R barr conf: MC4R beta-arrestin agonists, retest, confirmation, cell-based, luminescence, U2OS. shares compounds with MC4R ag barr. 31% of 2,400 active. activation, % at 8.9 µM. U2OS MC4R beta-arrestin recruitment; scaled DMSO 0%, Melanotan II 100%;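 active = mean activation across replicates above the hit cutoff set in the earlier primary screen, cut at about 8% in these data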
MOR DOR agonist: agonists of MOR-DOR heterodimerization, counter-screen for MC4R biased agonist project, cell-based, luminescence. shares compounds with MC4R ag barr. 5.8% of 2,400 active. U2OS PathHunter beta-arrestin, beta-gal luminescence; percent of deltorphin B response, DMSO zero. activation, % at 9.2 µM. AID 602194, 2012;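 active = mean activation across replicates exceeds the hit threshold derived in the earlier primary screen, cut at about 18% in these data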
A number is an active result; 0 = inactive; - = not tested or not shown.

SMILES	Bfl-1 A1 inh	MC4R antagonist	MC4R ag barr	UPR XBP1 act	CHOP UPR activ	MC4R barr conf	MOR DOR agonist
CC(C)CC(N)c1csc(NC(=O)C(c2ccccc2)c2ccccc2)n1 (centres undefined)	-	0	13	-	-	16	24
CC(C)CC(=O)N1CC=CC[C@@H](c2ccc(Cl)cc2)N(Cc2ccc(Cl)cc2)C(=O)[C@@H]1Cc1ccccc1	-	0	0	-	-	-	-
O=S(=O)(N(Cc1ccccc1)[C@@H](CO)Cc1ccccc1)N(Cc1ccccc1)[C@@H](CO)Cc1ccccc1	0	0	13	0	0	0	0
CC1(C(=O)Nc2cccc(Oc3ccccc3)c2)Cc2c(-c3ccc4c(c3)OCO4)ccnc2O1 (centres undefined)	-	0	0	-	-	-	-
CCCNC(=O)Nc1nc(C(N)c2ccc(OC)cc2)cs1 (centres undefined)	-	0	0	-	-	-	-
COc1ccc(-c2sc(Nc3ccccc3)n[n+]2-c2ccc(F)cc2)cc1Br	0	0	0	0	0	-	-
C[C@H](CO)N1C[C@H](C)[C@@H](CN(C)Cc2ccncc2)OCc2cnnn2CCCC1=O	-	0	0	-	-	-	-
O=C(/C=C/c1ccc2c(c1)OCCCO2)c1ccccc1O	0	0	0	0	0	-	-
Cn1c(=O)c2cc(NC(=O)CCc3cccc(Cl)c3)ccc2n1Cc1cccc(C(F)(F)F)c1	-	0	14	-	-	0	0
COc1ccccc1C(=O)Nc1ccc2oc(-c3ccc(F)cc3)nc2c1	0	0	17.5	0	0	0	0
Cc1ccc(Cn2ccc(NC(=O)c3cc(-c4ccccc4)on3)n2)cc1	0	0	11	0	0	0	0
c1cc(-c2ccc(N3CCOCC3)cc2)n2cnnc2c1	-	0	0	-	-	-	-
Cc1c(NS(=O)(=O)c2cccs2)cccc1-c1nc2cccnc2s1	0	0	0	0	0	-	-
CC1Sc2ccc(C(=O)OCc3ccccc3Cl)cc2NC1=O (centres undefined)	0	0	35	0	0	0	0
COc1cccc(N(C(=O)CCl)C(C(=O)NCCc2ccccc2)c2cccs2)c1 (centres undefined)	0	0	0	-	-	-	-
COc1ccccc1-c1cc(NC=O)c2ncc(-c3cccc(C(C)=O)c3)n2c1	-	0	9.9	-	-	14.2	0
COc1ccc(/C=N\NC(=O)c2cc(OCC(F)(F)F)ccc2OCC(F)(F)F)cc1	0	0	10.7	0	0	0	0
CN(C)S(=O)(=O)c1ccc(NC(=O)Cn2nc(-c3ccc4c(c3)OCCO4)ccc2=O)cc1	-	0	0	-	-	-	-
COc1cc(CC(=O)NCCc2ccc(OCc3ccccc3)cc2)c([N+](=O)[O-])cc1OC	0	0	12.4	0	0	0	0
Cc1ccc(NC(=O)/C(C#N)=C/c2ccc(C)s2)c(C)c1	0	0	18	0	0	0	0
O=C(Nc1ccc2c(c1)OCO2)c1cc(-c2ccccc2Cl)on1	0	0	32	0	0	0	0
NC(Cc1ccc(Cl)cc1)c1csc(NC(=O)Nc2ccccc2)n1 (centres undefined)	-	0	20	-	-	22	0
Cc1ccccc1OCC(=O)N/N=C/C=C/c1ccccc1	0	0	10.3	0	0	0	0
O=C(COC(=O)c1cccc(S(=O)(=O)N2CCCCCC2)c1)NCc1ccc(Cl)cc1	-	0	9.8	0	0	0	0
CNc1nc(Nc2ccc(C(=O)OC)cc2)c2sccc2n1	-	0	0	-	-	-	-
SMILES	Bfl-1 A1 inh	MC4R antagonist	MC4R ag barr	UPR XBP1 act	CHOP UPR activ	MC4R barr conf	MOR DOR agonist
O=C(COc1cccc2ccccc12)N/N=C/C=C/c1ccccc1	0	0	9.7	0	0	0	0
COc1ccc(Cn2c(O)c(C=Nc3ccc(OC)cc3)c3ccccc3c2=O)cc1	0	0	0	0	0	-	-
CCN(CC)c1ccc2cc(C(=O)NCc3ccc(F)cc3)c(=N)oc2c1	0	0	13	0	0	0	0
CCC(C)c1ccc2oc(-c3ccc(NC(=O)Cn4cnc5c(=O)n(C)c(=O)n(C)c54)cc3)nc2c1 (centres undefined)	0	0	14	0	0	8.6	-
Cc1ccc(C(=O)Nc2ccc(N3CCOCC3)c3nonc23)cc1[N+](=O)[O-]	0	0	11.1	0	0	0	0
COc1ccc(OCCn2cc(/C=C(\C#N)C(=O)NCc3ccco3)c3ccccc32)cc1	0	0	50	0	0	52	30
O=C(NC(=S)NCC1CCCO1)C(c1ccccc1)c1ccccc1 (centres undefined)	0	0	13	0	0	0	0
CCn1c(CC(=O)Nc2ccc(C)c(Cl)c2)nnc1SCCOc1ccc(OC)cc1	0	0	10.7	0	0	0	0
Cn1c(=O)oc2cc(S(=O)(=O)N3CCN(c4cccc(Cl)c4)CC3)ccc21	0	0	11	0	0	0	0
S=c1[nH]nc(-c2cccc(Cl)c2)n1/N=C/c1ccc(-c2ccccc2Br)o1	0	0	0	0	0	-	-
CC(C)CC(N)c1csc(NC(=O)c2cc(C(C)(C)C)nn2Cc2ccccc2)n1 (centres undefined)	-	0	0	-	-	-	-
Cc1ccc(NC(=O)C2C3CCC(O3)C2C(=O)O)cc1Cl (centres undefined)	0	0	0	0	0	-	-
O=C(N/N=C\c1ccc(F)cc1)c1cc(OCC(F)(F)F)ccc1OCC(F)(F)F	0	0	0	0	0	-	-
O=C1c2ccccc2C(=O)C1c1ccc(Br)cc1	0	0	0	0	0	-	-
Cc1ccc(C(=O)N=c2sccn2C)cc1C	0	0	0	0	0	-	-
Cc1cccc(Nc2ncnc3onc(-c4cccc(Cl)c4)c23)c1	0	0	11	0	0	0	0
Cc1ccc(N(CC(=O)NC(C)c2ccccc2)S(=O)(=O)c2cccs2)cc1 (centres undefined)	0	0	17	0	0	0	0
C=CCc1cc(/C=N/NC(=O)CSc2nnc(CCCc3ccc(OC)cc3)o2)cc(OC)c1O	0	0	33.4	0	0	0	0
O=C(COC(=O)c1ccccc1OC(F)F)Nc1ccc(N2CCCCC2)cc1	-	0	10.6	0	0	0	0
CSc1ccccc1OCc1cc(C(=O)NC2CCc3ccccc32)no1 (centres undefined)	0	0	64.2	0	0	9.5	0
